The record followed here is PubChem BioAssay AID1556 (The Scripps Research Institute Molecular Screening Center, 2009).

Usually inhibition stands for the relative decrease from the control value, in per cent.

Among all 290,000 compounds or so, about 1,300 (0.45%) were called active. This excerpt belongs to a sample that is enriched for actives. A number with no mark means an inactive call.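 The calls were made as follows: active = inhibition above the mean plus 3 SD of all compounds in the same screening run (cut at about 4.5% in these data); inactive = the rest.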

In the assay the test system is metallo-beta-lactamase IMP-1 (Pseudomonas aeruginosa). Put plainly: IMP-1 metallo-beta-lactamase inhibitors, primary screen, biochemical, epi-absorbance readout, Pseudomonas aeruginosa enzyme (AID 1556).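 Also: 0% = IMP-1 with DMSO and 100% = DMSO wells lacking enzyme.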 The settings on record: purified IMP-1, nitrocefin hydrolysis, epi-absorbance fluorescence; at 5.6 µM; active compounds read high. Summed up: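 System: Purified recombinant IMP-1 metallo-beta-lactamase enzyme | Measured by: Fluorescence quenching readout, ex 480/em 530 nm | Replication: Singlicate | Incubation: 15 min preincubation plus 25 min reaction at 25 °C | Evaluation: Percent inhibition from optical density relative to buffer-blank wells | Benchmarks: DMSO with and without IMP-1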
For `COc1ccc(CC(NC(C)=O)C(=O)NC2CCN(C(=O)C3CC3)CC2)cc1OC` (stereo not drawn), the inhibition was -2.45%.

With `CC1=C(C(=O)OCC2CCCCC2)C(c2ccc(F)cc2)NC(=O)N1` (stereo not drawn), the inhibition is 28.3% (active).

`CC(C)OCCCNC(=O)C1CC(=O)N(C2CCCCCCC2)C1` (stereo not drawn): the inhibition is -4.36%.

For `O=C(NN1C(=O)C2C3C=CC(O3)C2C1=O)c1ccccc1` (stereo not drawn), the inhibition was -2.31%.

With `COc1ccc(OC)c(S(=O)(=O)N2CCCC(C(=O)NCCc3ccccc3)C2)c1` (stereo not drawn), the inhibition is -0.65%.

Take `COCc1c(C(=O)N/N=C\c2cccnc2)nnn1-c1nonc1N`: the inhibition is -2.01%.

In the case of `COc1cc(/C=C2\CCCc3c2nc2ccccc2c3C(=O)O)cc(Cl)c1O`, the inhibition is -1.14%.

Turning to `CCCOC1CCCN(C(=O)c2cc(COc3cncc(Cl)c3)on2)C1` (stereo not drawn), the inhibition is -0.48%.

For the molecule `Cc1ccc(CNC(=O)C(=O)c2cn(CC(=O)N3CCOCC3)c3ccccc23)cc1`, the inhibition was -2.82%.

Turning to `Oc1c(Cl)cc(Cl)cc1/C=N/c1ncn[nH]1`, the inhibition is 11.9% (active).

With `COC(=O)C1=C(C)NC2=C(C(=O)c3ccccc32)C1c1ccc(-c2ccc(C(=O)O)cc2)o1` (stereo not drawn), the inhibition was 21.7% (active).

For `Clc1ccc(C2=CSC3=Nc4cccc5cccc(c45)N23)cc1`, the inhibition is 5.6% (active).

For `O=C(O)c1c(NC(=O)N2CCCC2)sc2c1CCCC2`, the inhibition is -2.5%.

`Cc1c(CN2CCC(n3nccc3NC(=O)CCc3ccccc3)CC2)cnn1C`: the inhibition is 40.5% (active).

Take `COCCOC(=O)C1=C(C)NC(=O)NC1c1ccc(Cl)cc1` (stereo not drawn): the inhibition was -2.42%.

In the case of `Cc1sc2ncn(CC(=O)NCCCC(=O)N(C)Cc3ccccc3)c(=O)c2c1C`, the inhibition is -3.46%.

Take `O=C1/C(=C/c2ccc3c(c2)OCO3)CCC/C1=C\c1ccc2c(c1)OCO2`: the inhibition is 0.49%.

Regarding `CCOC(=O)Nc1ccc2c(c1)N(C(=O)CCCl)c1ccccc1[S@]2=O`, the inhibition is -1.86%.

For the molecule `CCOc1cccc(NC(=O)C2CCCN(S(=O)(=O)c3ccc(OC)cc3)C2)c1` (stereo not drawn), the inhibition was 0.1%.

Turning to `CNC(=S)NNC(=O)c1cccn(Cc2ccccc2)c1=O`, the inhibition was -3.24%.
